Active and inactive are the calls of the source. The calls are words filed in the database; no cut-off is given here.
Assays:
[1] = biological target: T1, Melanin-concentrating hormone receptor 1 (Homo sapiens, UniProt Q99705); assay: Displacement of [125I]MCH from human MCHR1 expressed in CHO cells by competition binding assay; assay type: cell-based
Procedure, shortened: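 Competition binding against [¹²⁵I]-MCH radioligand on membranes from CHO cells expressing human MCH1R; IC50 values are means of two experiments.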

[2] = biological target: Voltage-gated inwardly rectifying potassium channel KCNH2 (Homo sapiens, UniProt Q12809); assay: Displacement of [35S]N-[(4R)-10-[(2R)-6-cyano-1,2,3,4-tetrahydro-2-naphthyl]-3,4-dihydro-4-hydroxyspiro[2H-1-benzopyran-2,40-piperidin]-6-yl]methanesulfonamide from human ERG expressed in HEK293 cells
[3] = biological target: T1, Melanin-concentrating hormone receptor 1; assay: Antagonist activity at human MCHR1 expressed in CHO cells assessed as inhibition of MCH-induced intracellular calcium release by FLIPR assay; assay type: functional, cell-based
Procedure, shortened: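 Agonist-induced intracellular calcium release measured by FLIPR in CHO cells stably expressing human MCH1R; antagonism taken as inhibition of the MCH-evoked signal.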

Mus musculus [4] = assay: Suppression of spontaneous food intake in diet-induced obese C57BL/6 mouse model at 30 mg/kg, po after 24 hrs; assay type: functional
Procedure, shortened: (§1)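 Established DIO mice on high-fat diet given a single oral dose (3, 10, 30 mg/kg) 1–2 h before dark onset, after recording daily intake and body weight; food intake measured 24 h post-dose versus vehicle group.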

[5] = Drug level in Sprague-Dawley rat plasma at 10 mg/kg, po after 2 hrs; assay type: ADME, organism-based; set-up: dose 10 mg/kg, route oral; conditions: read-out: Drug uptake
[6] = Ratio of drug level in brain to plasma in Sprague-Dawley rat plasma at 10 mg/kg, po after 2 hrs; assay type: ADME, organism-based; set-up: dose 10 mg/kg, route oral
Brain = assay: Drug level in Sprague-Dawley rat brain measured per gram of tissue at 10 mg/kg, po after 2 hrs; assay type: ADME, organism-based; set-up: dose 10 mg/kg, route oral; conditions: in vivo
[7] = Drug level in Sprague-Dawley rat cerebrospinal fluid at 10 mg/kg, po after 2 hrs; assay type: ADME, organism-based; set-up: dose 10 mg/kg, route oral; conditions: read-out: Drug uptake
Mus musculus [8] = assay: Suppression of spontaneous food intake in diet-induced obese C57BL/6 mouse model at 10 mg/kg, po after 24 hrs; assay type: functional; procedure, shortened: as §1
Mus musculus [9] = assay: Antiobese effect in diet-induced obese C57BL/6 mouse model assessed as loss of body weight at 10 mg/kg, po QD for 1.5 months; assay type: functional
Procedure, shortened: (§2)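 Established high-fat-fed DIO mice dosed orally once daily at 3, 10 or 30 mg/kg for 1.5 months, each dose given 1–2 h before dark period after daily food intake and body weight recording; body weight change at end of treatment versus vehicle controls, mean ± SEM.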

Mus musculus [10] = assay: Suppression of spontaneous food intake in diet-induced obese C57BL/6 mouse model treated orally chronic administration QD for 1.5 months after 24 hrs; assay type: functional, organism-based
Mus musculus [11] = assay: Suppression of spontaneous food intake in diet-induced obese C57BL/6 mouse model treated orally after 24 hrs; assay type: functional, organism-based; procedure, shortened: as §1
Mus musculus [12] = assay: Antiobese effect in diet-induced obese C57BL/6 mouse model assessed as loss of body weight at 3 mg/kg, po QD for 1.5 months; assay type: functional; procedure, shortened: as §2
Mus musculus [13] = assay: Suppression of spontaneous food intake in diet-induced obese C57BL/6 mouse model at 3 mg/kg, po after 24 hrs; assay type: functional; procedure, shortened: as §1
Mus musculus [14] = assay: Antiobese effect in diet-induced obese C57BL/6 mouse model assessed as loss of body weight at 30 mg/kg, po QD for 1.5 months; assay type: functional; procedure, shortened: as §2

Sequence of Voltage-gated inwardly rectifying potassium channel KCNH2 (Q12809 whole entry): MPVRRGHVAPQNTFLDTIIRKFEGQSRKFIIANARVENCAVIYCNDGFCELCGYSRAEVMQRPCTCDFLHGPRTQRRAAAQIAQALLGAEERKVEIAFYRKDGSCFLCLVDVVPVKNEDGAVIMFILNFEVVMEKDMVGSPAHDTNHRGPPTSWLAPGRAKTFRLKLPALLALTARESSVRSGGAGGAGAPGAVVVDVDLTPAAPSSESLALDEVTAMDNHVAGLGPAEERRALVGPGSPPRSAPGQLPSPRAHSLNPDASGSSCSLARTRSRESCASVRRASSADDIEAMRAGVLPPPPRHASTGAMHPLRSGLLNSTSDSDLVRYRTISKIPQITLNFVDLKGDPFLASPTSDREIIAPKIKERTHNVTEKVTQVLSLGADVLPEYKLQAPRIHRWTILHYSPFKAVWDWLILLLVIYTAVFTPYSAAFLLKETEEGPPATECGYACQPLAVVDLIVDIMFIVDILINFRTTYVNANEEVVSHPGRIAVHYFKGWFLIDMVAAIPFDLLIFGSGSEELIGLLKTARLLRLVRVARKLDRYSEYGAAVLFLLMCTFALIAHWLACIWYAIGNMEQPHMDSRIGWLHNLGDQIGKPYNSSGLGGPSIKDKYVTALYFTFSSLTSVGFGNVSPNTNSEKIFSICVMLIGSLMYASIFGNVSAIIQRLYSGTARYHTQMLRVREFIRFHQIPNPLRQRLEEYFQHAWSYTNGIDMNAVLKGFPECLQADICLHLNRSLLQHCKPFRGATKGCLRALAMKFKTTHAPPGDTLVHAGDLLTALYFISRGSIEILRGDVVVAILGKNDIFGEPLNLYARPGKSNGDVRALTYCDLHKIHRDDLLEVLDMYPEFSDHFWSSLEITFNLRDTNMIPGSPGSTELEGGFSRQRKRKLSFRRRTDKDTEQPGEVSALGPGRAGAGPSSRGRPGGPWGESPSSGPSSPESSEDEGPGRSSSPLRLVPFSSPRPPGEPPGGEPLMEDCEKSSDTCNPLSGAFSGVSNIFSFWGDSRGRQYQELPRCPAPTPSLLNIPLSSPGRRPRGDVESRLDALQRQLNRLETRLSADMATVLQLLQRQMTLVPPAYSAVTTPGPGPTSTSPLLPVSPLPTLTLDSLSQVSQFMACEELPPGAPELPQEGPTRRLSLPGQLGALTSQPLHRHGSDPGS
T1 sequence (Q99705 whole entry): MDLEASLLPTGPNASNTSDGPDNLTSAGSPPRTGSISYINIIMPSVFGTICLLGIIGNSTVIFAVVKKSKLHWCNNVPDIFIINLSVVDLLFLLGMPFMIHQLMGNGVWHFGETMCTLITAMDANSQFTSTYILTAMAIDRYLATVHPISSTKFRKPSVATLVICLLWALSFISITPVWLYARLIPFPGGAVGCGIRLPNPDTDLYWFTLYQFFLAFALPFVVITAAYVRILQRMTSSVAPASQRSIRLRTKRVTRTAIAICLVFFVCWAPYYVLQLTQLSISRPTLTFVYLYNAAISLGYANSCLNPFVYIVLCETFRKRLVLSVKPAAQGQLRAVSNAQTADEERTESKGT

| IC50 [1] [nM] | IC50 [3] [nM] | Compound | further results |
| --- | --- | --- | --- |
| 24 | 34 | O=c1cc(OCc2ccccc2)ccn1-c1ccc(OCCN2CCOCC2)cc1 | IC50 [2]: > 10000 nM |
| 6.6 | 24 | CCN(CC)CCOc1ccc(-n2ccc(OCc3ccccc3)cc2=O)cc1 | IC50 [2]: 9800 nM |
| 5.1 | 22 | CC(C)N(CCOc1ccc(-n2ccc(OCc3ccccc3)cc2=O)cc1)C(C)C |  |
| 8.7 | 30 | O=c1cc(OCc2ccccc2F)ccn1-c1ccc(OCCN2CCCC2)cc1 | IC50 [2]: 4300 nM |
|  |  | CN(C)CC1CCc2cc(NC(=O)c3ccc(-c4ccc(F)cc4)cc3)ccc2C1 (stereo not given) | Activity (Mus musculus [4]): Active |
| 12 | 23 | CN1CCCC1COc1ccc(-n2ccc(OCc3ccccc3)cc2=O)cc1 (stereo not given) |  |
|  | 19 | O=c1cc(OCc2ccccc2)ccn1-c1ccc(OCCN2CCCCC2)cc1 | concentration at 2 h [5]: 200 nM; Kp at 2 h [6]: 3.8; Drug uptake (Brain): 0.76 nmol/g |
| > 1000 |  | O=c1cc(-c2ccc(F)cc2)ccn1-c1ccc(OCCN2CCCCC2)cc1 |  |
| 5.9 | 22 | O=c1cc(OCc2cccc(F)c2)ccn1-c1ccc(OCCN2CCCC2)cc1 |  |
| 1.4 | 17 | O=c1cc(OCc2ccc(Cl)cc2)ccn1-c1ccc(OCCN2CCCC2)cc1 | concentration at 2 h [5]: 470 nM; Kp at 2 h [6]: 3.6; concentration at 2 h [7]: 10 nM; Drug uptake (Brain): 1.67 nmol/g |
| 650 |  | O=c1cc(OCCc2ccc(F)cc2)ccn1-c1ccc(OCCN2CCCC2)cc1 |  |
|  | 18 | CN(C)CCOc1ccc(-n2ccc(OCc3ccccc3)cc2=O)cc1 | IC50 [2]: > 10000 nM |
| > 1000 |  | CCN(CC)CCN(C(=O)OC)c1ccc(-n2ccc(OCc3ccccc3)cc2=O)cc1 |  |
|  | 11 | COc1ccc(COc2ccn(-c3ccc(OCCN4CCCC4)cc3)c(=O)c2)cc1 |  |
| 150 |  | O=c1cc(OCCOc2ccc(F)cc2)ccn1-c1ccc(OCCN2CCCC2)cc1 |  |
| 51 |  | CC(CN(C)C)Oc1ccc(-n2ccc(OCc3ccccc3)cc2=O)cc1 (stereo not given) |  |
| 18 |  | CN1CCC(Oc2ccc(-n3ccc(OCc4ccccc4)cc3=O)cc2)C1 (stereo not given) | IC50 [2]: > 10000 nM |
| 6.7 | 49 | O=c1cc(OCc2ccc(C(F)(F)F)cc2)ccn1-c1ccc(OCCN2CCCC2)cc1 |  |
| 640 |  | O=c1cc(OCc2ccc(-c3ccccc3)cc2)ccn1-c1ccc(OCCN2CCCC2)cc1 |  |
| 18 |  | CN1CCCCC1COc1ccc(-n2ccc(OCc3ccccc3)cc2=O)cc1 (stereo not given) |  |
| 180 |  | CN(C)CC(C)(C)Oc1ccc(-n2ccc(OCc3ccccc3)cc2=O)cc1 |  |
| 7.7 | 175 | O=c1cc(OCc2ccc3ccccc3c2)ccn1-c1ccc(OCCN2CCCC2)cc1 |  |
| 12 |  | O=c1cc(OCc2ccccc2Cl)ccn1-c1ccc(OCCN2CCCC2)cc1 |  |
| > 1000 |  | O=c1cc(Oc2ccc(F)cc2)ccn1-c1ccc(OCCN2CCCCC2)cc1 |  |
|  | 23 | O=c1cc(OCc2ccc(F)cc2)ccn1-c1ccc(OCCN2CCCC2)cc1 | concentration at 2 h [5]: 1000 nM; Kp at 2 h [6]: 2.4; Activity (Mus musculus [4]): 19%; Activity (Mus musculus [8]): 13%; Activity (Mus musculus [9]): 11%; Activity (Mus musculus [10]): Dose-dependent effect; Activity (Mus musculus [11]): Dose-dependent effect; concentration at 2 h [7]: 55 nM; Activity (Mus musculus [12]): 4%; Drug uptake (Brain): 2.4 nmol/g; Activity (Mus musculus [13]): 6%; Activity (Mus musculus [14]): 21% |
| 16 |  | CCN(CC)CCN(C)c1ccc(-n2ccc(OCc3ccccc3)cc2=O)cc1 | IC50 [2]: 1700 nM |

Reference: ChEMBL document CHEMBL1641472, “Discovery of novel phenylpyridone derivatives as potent and selective MCH1R antagonists” (Bioorg Med Chem, 2011)
